Experimental data from ChEMBL document CHEMBL1158469 (J Med Chem, 2009).
pEC50, pIC50: −log10 of the molar value. Activity calls are given as the source filed them. No cut-off for these calls is given here.

Tests used:
[1] = test system: Mus musculus; assay: Toxicity in BALB/c mouse assessed as recovery of weight loss administered as single ip dose after 14 days; assay type: organism-based; settings: in vivo, 336 h
Procedure, shortened: (§1)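 Tolerability study in five mice given a single ip dose of 100, 75, 50 or 25 mg/kg. Animals observed for 14 days, recording body weight loss as morbidity and mortality.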

[2] = test system: Mus musculus; assay: Toxicity in BALB/c mouse assessed as weight loss at 25 mg/kg, ip administered as single dose after 14 days; assay type: organism-based; set-up: dose 25 mg/kg, route intraperitoneal; settings: in vivo, 336 h
[3] = test system: Mus musculus; assay: Gastrointestinal toxicity in human Bcl2 expressing B6 transgenic mouse at 50 mg/kg, ip administered as single dose after 24 hrs; assay type: organism-based; set-up: dose 50 mg/kg, route intraperitoneal; settings: in vivo
[4] = Membrane permeability assessed as drug permeation at 100 uM at pH 7.2 after 8 hrs by PAMPA; assay type: ADME; settings: pH 7.2, 8 h
[5] = test system: Mus musculus; assay: Toxicity in human Bcl2 expressing B6 transgenic mouse assessed as gastrointestinal toxicity at 42 umol/kg, ip administered as single dose; assay type: organism-based; settings: in vivo
[6] = test system: Mus musculus; assay: Toxicity in BALB/c mouse assessed as mortality at 25 mg/kg, ip administered as single dose after 14 days; assay type: organism-based; set-up: dose 25 mg/kg, route intraperitoneal; settings: in vivo, 336 h
[7] = Stability in rat liver microsome at 4 uM after 1 hr; assay type: ADME; settings: liver microsomes, read-out: Stability
Procedure, shortened: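 Compound incubated for 1 h in rat microsomal preparations; percentage of parent remaining was reported.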

[8] = Stability in rat plasma after 1 hr at 37.5 degC; assay type: ADME, cell-free; settings: read-out: Stability
Procedure, shortened: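 Compound incubated in rat plasma for 1 h; percentage of parent remaining was reported.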

[9] = test system: Mus musculus; assay: Toxicity in BALB/c mouse assessed as weight loss at 50 mg/kg, ip administered as single dose after 14 days; assay type: organism-based; set-up: dose 50 mg/kg, route intraperitoneal; settings: in vivo, 336 h; procedure, shortened: as §1
[10] = test system: Mus musculus; assay: Toxicity in human Bcl2 expressing B6 transgenic mouse administered as single dose at 72 umol/kg, ip after 24 hrs; assay type: organism-based; settings: in vivo
[11] = test system: Mus musculus; assay: Toxicity in BALB/c mouse assessed as weight loss at 75 mg/kg, ip after 5 days; assay type: organism-based; set-up: dose 75 mg/kg, route intraperitoneal; settings: in vivo, 120 h; procedure, shortened: as §1
[12] = test system: Mus musculus; assay: Toxicity in BALB/c mouse assessed as mortality at 100 mg/kg, ip administered as single dose after 14 days; assay type: organism-based; set-up: dose 100 mg/kg, route intraperitoneal; settings: in vivo, 336 h
[13] = test system: Mus musculus; assay: Reduction of spleen weight in human Bcl2 expressing B6 transgenic mouse at 72 umol/kg, ip administered as single dose after 24 hrs; assay type: functional; set-up: scale not given: the % may be the effect or the level left
Procedure, shortened: (§2)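 Age- and sex-matched B6Bcl2 transgenic mice (human BCL-2/IgH minigene, B cells accumulating in spleen), free of aggressive lymphoma. Single ip injection at 72 μmol/kg in 500 μL ethanol:Cremophor EL:saline 10:10:80; controls got vehicle alone. Killed with Avertin after 24 h and spleen weighed. Shrinkage expressed as percentage of maximum spleen-weight reduction.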

[14] = test system: Mus musculus; assay: Toxicity in BALB/c mouse assessed as mortality at 50 mg/kg, ip administered as single dose after 14 days; assay type: organism-based; set-up: dose 50 mg/kg, route intraperitoneal; settings: in vivo, 336 h
[15] = target: Bcl-2-like protein 1 (Homo sapiens) (UniProt Q07817); assay: Inhibition of Bcl-xL at 200 uM by 1D 1H NMR binding assay
Chain of Bcl-2-like protein 1 (Homo sapiens) (Q07817 whole entry): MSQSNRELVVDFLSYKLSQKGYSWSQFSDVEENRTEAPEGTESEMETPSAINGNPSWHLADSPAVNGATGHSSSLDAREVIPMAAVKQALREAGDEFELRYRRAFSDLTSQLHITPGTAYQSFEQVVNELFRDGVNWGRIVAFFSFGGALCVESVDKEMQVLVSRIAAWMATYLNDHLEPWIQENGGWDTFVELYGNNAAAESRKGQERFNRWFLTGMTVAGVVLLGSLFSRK

[16] = Cytotoxicity against wild type mouse fibroblast assessed as induction of cell death at 10 uM by FITC-annexin V and propidium iodide assay; assay type: cell-based
Procedure, shortened: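 Wild-type MEFs seeded at half a million per well in DMEM with 10% FCS. Next day compound added at 0, 2.5, 5.0, 7.5 or 10 μM. On the following day, floating and trypsinized adherent cells were pooled and stained with Annexin V-FITC and PI in binding buffer. Analyzed by flow cytometry, with double-negative cells counted as viable.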

[17] = test system: Mus musculus; assay: Toxicity in mouse assessed as reduction of spleen weight at 42 mg/kg, ip; assay type: organism-based; set-up: dose 42 mg/kg, route intraperitoneal; settings: in vivo
Procedure, shortened: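 B6Bcl2 transgenic mice, six per group, given a single ip dose of 42 mg/kg (60 μmol/kg) in ethanol:Cremophor EL:saline 10:10:80; six vehicle-injected controls. Spleens weighed 24 h after injection. Data are means ± S.E. (n = 6).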

[18] = test system: Mus musculus; assay: Toxicity in human Bcl2 expressing B6 transgenic mouse assessed as weight loss at 42 umol/kg, ip administered as single dose; assay type: organism-based; settings: in vivo
[19] = test system: Mus musculus; assay: Induction of spleen weight shrinkage in human Bcl2 expressing B6 transgenic mouse at 72 umol/kg, ip administered as single dose after 24 hrs; assay type: functional; procedure, shortened: as §2
[20] = Chemical stability after 60 days at room temperature by HPLC/LC-MS analysis; assay type: physicochemical; settings: 1440 h
Procedure, shortened: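 Solid compounds stored in air at room temperature for 60 days. Stability followed by HPLC combined with LC-MS.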

[21] = test system: Mus musculus; assay: Reduction of spleen weight in human Bcl2 expressing B6 transgenic mouse at 42 umol/kg, ip administered as single dose after 24 hrs; assay type: functional; set-up: scale not given: the % may be the effect or the level left
[22] = test system: Mus musculus; assay: Toxicity in BALB/c mouse assessed as mortality at 75 mg/kg, ip administered as single dose after 14 days; assay type: organism-based; set-up: dose 75 mg/kg, route intraperitoneal; settings: in vivo, 336 h
[23] = Cytotoxicity against human H1299 cells assessed as cell viability after 72 hrs by ATP-LITE assay; assay type: functional, cell-based; settings: NCI-H1299, 72 h
Procedure, shortened: (§3)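 ATP-LITE viability readout. Seeded 24 h before dosing (H460, H1299 at 2000 cells/well; PC3 at 3000 cells/well) in 12F2 or RPMI1640 with 5 mM L-glutamine, 5% FBS and pen/strep. Fresh 5% medium added, then compounds in 0.1% DMSO final. Viability read after 72 h treatment and normalized to DMSO-treated cells.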

[24] = Induction of apoptosis in human RS11846 cells after 1 to 2 days by FITC-annexin V and propidium iodide assay; assay type: functional, cell-based
[25] = Cytotoxicity against human PC3-ML cells assessed as cell viability after 72 hrs by ATP-LITE assay; assay type: functional, cell-based; procedure, shortened: as §3
[26] = Induction of apoptosis in human BP3 cells after 1 to 2 days by FITC-annexin V and propidium iodide assay; assay type: functional, cell-based
[27] = test system: NCI-H460; assay: Cytotoxicity against human H460 cells assessed as cell viability after 72 hrs by ATP-LITE assay; assay type: functional, cell-based; settings: NCI-H460, 72 h; procedure, shortened: as §3
[28] = Cytotoxicity against Bax/Bak double knockout mouse fibroblast assessed as induction of cell death at 10 uM by FITC-annexin V and propidium iodide assay; assay type: cell-based
Procedure, shortened: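 MEFs (wild-type and Bax/Bak double knockout) seeded at half a million per well in DMEM with 10% FCS; next day compound added at final 0, 2.5, 5.0, 7.5 and 10 μM. After about one day, floating and trypsinised adherent cells were pooled and stained with Annexin V-FITC and PI. Flow cytometry scored Annexin V-negative/PI-negative cells as viable.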

[29] = target: T1, Bcl-2-related protein A1 (Homo sapiens, UniProt Q16548); assay: Displacement of F-BakBH3 from Bfl-1 by fluorescence polarization assay
T1 sequence (Q16548 whole entry): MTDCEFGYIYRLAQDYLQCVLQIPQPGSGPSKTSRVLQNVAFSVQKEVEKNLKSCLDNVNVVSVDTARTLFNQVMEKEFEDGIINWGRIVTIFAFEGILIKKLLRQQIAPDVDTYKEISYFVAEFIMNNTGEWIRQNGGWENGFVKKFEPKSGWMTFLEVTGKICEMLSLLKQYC

[30] = test system: Mus musculus; assay: Toxicity in human Bcl2 expressing B6 transgenic mouse at 120 umol/kg, ip administered as single dose after 24 hrs; assay type: organism-based; settings: in vivo
[31] = test system: BP3; assay: Cytotoxicity against human BP3 cells expressing Bfl1/Mcl1 by FITC-annexin V and propidium iodide assay; assay type: functional, cell-based

Structure (SMILES)	logPe [4]	remaining at 1 h, 4 µM [7]	remaining at 1 h [8]	Activity [10]	Activity [13]	Activity [15]	Activity [16]	Activity [19]	Stability [20]	pEC50 [23]	pEC50 [24]	pEC50 [25]	pEC50 [26]	pEC50 [27]	further results
Cc1cc2c(C(=O)NCC(C)c3ccccc3)c(O)c(O)cc2c(O)c1-c1c(C)cc2c(C(=O)NCC(C)c3ccccc3)c(O)c(O)cc2c1O (stereo unspecified)	-7.51 log cm/s	76%	96%	Toxic	40%	Active	80%	85%	Stable	–	–	–	–	–	Activity [1]: 80%; Activity [2]: Non-toxic; Activity [3]: Toxic; Activity [5]: Non-toxic; Activity [6]: Non-toxic; Activity [9]: <= 15%; Activity [11]: Non-toxic; Activity [12]: Non-toxic; Activity [14]: Non-toxic; Activity [17]: Non-toxic; Activity [18]: 7.8%; Activity [21]: 70%; Activity [22]: Non-toxic
Cc1cc2c(C(=O)NC(C)c3ccc(Cl)cc3)c(O)c(O)cc2c(O)c1-c1c(C)cc2c(C(=O)NC(C)c3ccc(Cl)cc3)c(O)c(O)cc2c1O (stereo unspecified)	-7.92 log cm/s	71%	94%	Toxic	40%	Active	80%	85%	Stable	5.49	5.26	5.30	5.82	6.30	–
Cc1cc2c(C(C)C)c(O)c(O)c(C=O)c2c(O)c1-c1c(C)cc2c(C(C)C)c(O)c(O)c(C=O)c2c1O [GOSSYPOL]	–	–	–	–	<=20%	Active	Active	<=40%	–	5.22	5.38	5.51	5.85	5.52	Activity [28]: Active
Cc1cc2c(C(C)C)c(O)c(O)cc2c(O)c1-c1c(C)cc2c(C(C)C)c(O)c(O)cc2c1O [APOGOSSYPOL]	-7.16 log cm/s	64%	53%	Non-toxic	<=20%	–	–	<=40%	Stable	–	5.30	4.98	5.33	5.46	pIC50 [29]: < 5.00
Cc1cc2c(CC3CCCC3)c(O)c(O)cc2c(O)c1-c1c(C)cc2c(CC3CCCC3)c(O)c(O)cc2c1O	-6.27 log cm/s	75%	81%	Non-toxic	–	Active	–	–	–	4.96	5.35	4.95	–	5.74	Activity [30]: Non-toxic
Cc1cc2c(CCc3ccccc3)c(O)c(O)cc2c(O)c1-c1c(C)cc2c(CCc3ccccc3)c(O)c(O)cc2c1O	-6.61 log cm/s	89%	80%	Non-toxic	–	Active	–	–	Stable	6.24	5.01	5.62	5.38	6.04	Activity [30]: Non-toxic
CN(C)CC[C@H](CSc1ccccc1)Nc1ccc(S(=O)(=O)NC(=O)c2ccc(N3CCN(Cc4ccccc4-c4ccc(Cl)cc4)CC3)cc2)cc1[N+](=O)[O-]	–	–	–	–	–	–	–	–	–	–	–	–	–	–	Activity [31]: inactive
